According to paper PMC2912405 (Journal of medicinal chemistry, 2010):
Where a name gives a salt, the structure may show the parent alone.

Columns and labels:
many lipases = details: cited from earlier work
phLAL [1] = biological target: T1, phLAL (Homo sapiens, UniProt P38571); details: earlier study; cited from earlier work
T1 sequence (P38571 77-399): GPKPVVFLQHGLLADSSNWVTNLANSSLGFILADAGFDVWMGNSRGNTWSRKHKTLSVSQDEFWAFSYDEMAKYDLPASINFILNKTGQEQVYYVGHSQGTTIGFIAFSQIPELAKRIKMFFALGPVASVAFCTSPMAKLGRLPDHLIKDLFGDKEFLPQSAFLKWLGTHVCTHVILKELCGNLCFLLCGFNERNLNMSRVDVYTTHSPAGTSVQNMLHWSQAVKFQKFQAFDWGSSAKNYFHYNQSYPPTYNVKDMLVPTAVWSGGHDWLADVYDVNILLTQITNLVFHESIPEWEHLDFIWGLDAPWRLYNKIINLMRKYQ

[2] = biological target: T2, purified human LAL (phLAL) (Homo sapiens, UniProt P38571); details: previous studies; cited from earlier work
T2 sequence (P38571 77-399): T1 sequence (P38571 77-399)

[3] = biological target: T2, purified human LAL (phLAL); test: Lineweaver-Burk analysis of LAL inhibition; type: biochemical; details: 30 min pre-incubation at 37 °C, 4MUO at various concentrations
Outline: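 Recombinant purified human LAL pre-incubated with compound for 30 min at 37 °C in 200 mM sodium acetate pH 5.5, 0.02% Tween-20. Started with varied 4-methylumbelliferyl oleate in Triton X-100 and followed by fluorescence (355/450 nm) for 45 min. Compound levels given as final. Double-reciprocal plots fitted by linear regression, two independent experiments.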

[4] = biological target: T2, purified human LAL (phLAL); test: In vitro LAL activity assay; type: biochemical; details: 10 μM compound; Supplemental Figures 1 and 2
LAL = biological target: T3, LAL (Homo sapiens, UniProt P38571); test: LAL activity in lysates of compound-treated cells; type: cell-based; details: for inhibition of LAL in cell lysates: cells treated continuously ~4 days, Figure 4A; for inhibition of LAL in cell lysates after withdrawal: ~3 days treatment, ~1 day recovery in growth medium, Figure 4B
T3 sequence (P38571 77-399): T1 sequence (P38571 77-399)

[5] = system: apparently normal human fibroblasts; test: LipidTOX green neutral lipid accumulation; type: cell-based; details: normal cells, ~3 days treatment; Figure 4D
Outline: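 Normal human fibroblasts kept in MEM (2.2 g/L bicarbonate, 10% FBS) and treated with compound for ~3 days. Stained with LipidTOX green and imaged at 482/35 nm excitation, 536/40 nm emission, 20× 0.5 NA objective, with autofocus per site. LSO ratio is thresholded LipidTOX fluorescence within LSOs, normalised to total cell area from low-threshold filipin signal.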

NPC1 mutant cells = test: Filipin LSO assay of cholesterol accumulation; type: cell-based, human; details: ~3 days treatment, Figure 4C
Outline: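 Compound-treated cells (~3 days) stained with filipin. Automated fluorescence imaging at 4 (10×) or 9 (20×) sites per well, 2×2 binning, laser autofocus per site, 12-bit images. After background correction, LSO ratio is integrated thresholded filipin fluorescence within LSOs, normalised to total cell area defined by low-threshold filipin signal.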

phLAL [6] = biological target: T1, phLAL; test: Time-dependence of LAL inhibition; type: biochemical; details: pre-incubation at 833 nM, 500 nM final, 37 °C; Figure 3
[7] = system: NPC1- or NPC2-defective mice; details: ref 5a, 9; cited from earlier work

## CCCCCCCCCCC[C@@H](C[C@@H]1OC(=O)[C@H]1CCCCCC)OC(=O)[C@H](CC(C)C)NC=O [orlistat]
Many lipases
  inhibition of lipases: potent inhibitor of many lipases

## O=C(Oc1nsnc1N1CCCCC1)N1CCOCC1 [Compound 13]
phLAL [1]
  time-dependence of inhibition upon pre-incubation with phLAL: some time-dependence of inhibition
[2]
  potency and specificity towards LAL: significant potency and specificity towards LAL
[3]
  type of inhibition: apparent competitive inhibitor

## CN1CCC(OC(=O)Nc2ccc(F)cc2)CC1 [1-methyl-4-piperidinyl-N-(4-fluorophenyl) carbamate]
[4]
  inhibition of LAL activity at 10 μM: None of these carbamates inhibited LAL

## COC(N)=O [methyl carbamate]
[4]
  inhibition of LAL activity at 10 μM: None of these carbamates inhibited LAL

## O=C(Oc1nsnc1N1CCOCC1)N1CCCCC1 [Compound 14]
LAL
  inhibition of LAL in cell lysates: much higher level of inhibition of LAL upon cell lysis than 11, 13, 15, and 17
phLAL [1]
  time-dependence of inhibition upon pre-incubation with phLAL: some time-dependence of inhibition
[2]
  potency and specificity towards LAL: significant potency and specificity towards LAL

## CN(C)C(=O)Oc1cccc([N+](C)(C)C)c1 [neostigmine methyl sulfate]
[4]
  inhibition of LAL activity at 10 μM: None of these carbamates inhibited LAL

## COc1ccccc1OCC(O)COC(N)=O (stereo not drawn) [guaiacol glyceryl ether carbamate]
[4]
  inhibition of LAL activity at 10 μM: None of these carbamates inhibited LAL

## Cl.NCCCCCCNC(=O)OCc1ccccc1 [benzyl N-(6-aminohexyl) carbamate hydrochloride]
[4]
  inhibition of LAL activity at 10 μM: None of these carbamates inhibited LAL

## CNC(=O)Oc1ccc2c(c1)[C@]1(C)CCN(C)[C@@H]1N2C [eserine]
[4]
  inhibition of LAL activity at 10 μM: None of these carbamates inhibited LAL

## O=C(Oc1nsnc1N1CCOCC1)N1CCOCC1 [Compound 15]
LAL
  inhibition of LAL in cell lysates: least potent
  inhibition of LAL in cell lysates after withdrawal: least potent
[5]
  increase in neutral lipid accumulation: least potent
NPC1 mutant cells
  decrease in cholesterol accumulation: least potent
phLAL [1]
  time-dependence of inhibition upon pre-incubation with phLAL: some time-dependence of inhibition
[2]
  potency and specificity towards LAL: significant potency and specificity towards LAL

## O=C(Oc1nsnc1N1CCCC1)N1CCCCC1 [Compound 10, 4-(Pyrrolidin-1-yl)-1,2,5-thiadiazol-3-yl piperidine-1-carboxylate]
LAL
  inhibition of LAL in cell lysates: much higher level of inhibition of LAL upon cell lysis than 11, 13, 15, and 17
  inhibition of LAL in cell lysates after withdrawal: maximal potency
phLAL [6]
  pre-incubation time-dependence of inhibition: significantly higher time-dependence than other compounds

## O=C(Oc1nsnc1N1CCCCCC1)N1CCCCC1 [Compound 16]
LAL
  inhibition of LAL in cell lysates: much higher level of inhibition of LAL upon cell lysis than 11, 13, 15, and 17
  inhibition of LAL in cell lysates after withdrawal: maximal potency

## β-cyclodextrins
[7]
  accumulation of cholesterol and other lipids in LSOs: significant reduction
  lifespan: significantly extends lifespan

## O=C(Oc1nsnc1N1CCCCC1)N1CCCCC1 [Compound 12]
LAL
  inhibition of LAL in cell lysates: much higher level of inhibition of LAL upon cell lysis than 11, 13, 15, and 17
  inhibition of LAL in cell lysates after withdrawal: maximal potency
[5]
  increase in neutral lipid accumulation: most potent
NPC1 mutant cells
  decrease in cholesterol accumulation: most potent
